The values below come from publication PMC7225057 (Journal of molecular biology, 2020).

Changes are numbered by the printed parent chain. Residues, ends and D or L forms follow the SMILES beside them. *: point of attachment. FITC = O=C1OC2(c3ccc(O)cc3Oc3cc(O)ccc32)c2ccc(NC(=S)*)cc21; Ahx = NCCCCCC(=O)O

Assay [1] concerns the target T1, RAMP1-CTR.34–141 WT (inactive PNGase F) (Homo sapiens, UniProt O60894+P30988, fusion).
T1 sequence (P30988 34-141): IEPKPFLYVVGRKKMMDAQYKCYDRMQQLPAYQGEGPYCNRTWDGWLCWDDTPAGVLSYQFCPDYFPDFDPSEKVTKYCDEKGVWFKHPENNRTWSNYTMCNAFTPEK
In words: FP saturation binding, RAMP1-CTR.34–141 WT, inactive PNGase F. The note with it: Figure S8D, 10 nM probe, pH 7.4, mean ± SEM, N = 3. The method in brief: (§1)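 RAMP1-CTR ECD fusion WT was expressed in HEK293S GnTI cells, TEV-cleaved to remove MBP, then purified by IMAC/SEC. FP saturation binding at room temperature used 10 nM FITC-peptide probe and titrated receptor. Buffer: HEPES pH 7.4 with BSA, maltose, EDTA, Tween 20. Duplicates, pKD by nonlinear fit.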

For assay [2], the target named is RAMP1-CTR.34–141 WT (PNGase F) (Homo sapiens, UniProt O60894+P30988, N125D/N130D/N73D). In words: FP saturation binding, RAMP1-CTR.34–141 WT, PNGase F. The settings on record: Figure S8D, 10 nM probe, pH 7.4, N = 3. The method in brief:
as §1

The next assay has as its target T2, RAMP1-CTR.34–141 N130D (Homo sapiens, UniProt O60894+P30988, N130D/fusion).
T2 sequence (P30988 34-141 N130D): T1 sequence (P30988 34-141) with N97D
In words: FP saturation binding, RAMP1-CTR.34–141 N130D. The note with it: Figure S8D; no enzyme; 10 nM probe, pH 7.4; mean ± SEM, N = 3.

In assay [3] the target is T3, CTR.38–141 N130D (CTR ECD; HEK293S GnTI^−, Endo H) (Homo sapiens, UniProt P30988, N130D).
T3 sequence (P30988 38-141 N130D): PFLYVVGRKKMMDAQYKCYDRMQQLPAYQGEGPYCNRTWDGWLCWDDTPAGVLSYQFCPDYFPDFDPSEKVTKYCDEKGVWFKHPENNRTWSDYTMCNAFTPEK
In words: FP saturation binding, CTR.38–141 N130D, Endo H. The settings on record: N130D vs Endo H-treated WT.

The target of assay [4] is T4, Glycan-free CTR.38–141 WT (CTR ECD; E. coli) (Homo sapiens, UniProt P30988).
T4 sequence (P30988 38-141): T3 sequence (P30988 38-141 N130D) with D93N
In words: FP saturation binding, glycan-free CTR.38–141 WT. The settings on record: glycan-free vs Endo H-treated WT.

The subject of assay [5] is glucagon-like peptide 1 receptor (GLP-1R). The note with it: cited from earlier work.
Assay [6] shares this test system. The settings on record: cited from earlier work. This is another data set of the same source.
In assay [7] the test system is IL-7 receptor α unit (IL-7Rα) ectodomain. The settings on record: cited from earlier work.
The subject of assay [8] is Pituitary adenylate cyclase activating polypeptide (PACAP) type I (PAC1) receptor. The note with it: tunicamycin treatment, binding capacity not altered; cited from earlier work.
For assay [9], the system named is PTH type 1 receptor (PTH1R). The note with it: cited from earlier work.
A further assay has as its system CTR ECD. The settings on record: isolated ECD; cited from earlier work.
The next assay has as its system CTR. The settings on record: cited from earlier work.

On to `CC(C)C[C@H](NC(=O)[C@H](CCCNC(=N)N)NC(=O)[C@@H](NC(=O)[C@H](CC(C)C)NC(=O)[C@H](Cc1ccccc1)NC(=O)[C@H](CC(N)=O)NC(=O)[C@H](C)NC(=O)CCCCCNC(=S)Nc1ccc2c(c1)C(=O)OC21c2ccc(O)cc2Oc2cc(O)ccc21)C(C)C)C(=O)N[C@@H](CCC(N)=O)C(=O)N[C@H](C(=O)N[C@@H](Cc1ccc(O)cc1)C(=O)N1CCC[C@H]1C(=O)N[C@@H](CCCNC(=N)N)C(=O)N[C@H](C(=O)N[C@@H](CC(N)=O)C(=O)N[C@H](C(=O)NCC(=O)N[C@@H](C)C(=O)N[C@@H](CC(N)=O)C(=O)N[C@H](C(=O)N[C@@H](Cc1ccc(O)cc1)C(N)=O)[C@@H](C)O)C(C)C)[C@@H](C)O)[C@@H](C)O` [FITC-AC413(6–25)] ({FITC-Ahx}-ANFLVRLQTYPRTNVGANTY-NH2; N-terminus and C-terminus assumed), for which the negative logarithm of the KD (pKD) (commonly the negative decadic logarithm of the KD, by convention in mol/L) in assay [1] is reported as 6.01 ± 0.03; in assay [2] it was < 5.0; on RAMP1-CTR.34–141 N130D, 5.12 ± 0.07. For `C[C@@H](O)[C@H](NC(=O)[C@H](CC(N)=O)NC(=O)[C@@H](NC(=O)[C@H](CCCNC(=N)N)NC(=O)[C@@H]1CCCN1C(=O)[C@H](Cc1ccc(O)cc1)NC(=S)Nc1ccc2c(c1)C(=O)OC21c2ccc(O)cc2Oc2cc(O)ccc21)[C@@H](C)O)C(=O)NCC(=O)N[C@@H](CO)C(=O)NCC(=O)N[C@H](C(=O)N1CCC[C@H]1C(N)=O)[C@@H](C)O` [FITC-sCT(22–32)] ({FITC}-YPRTNTGSGTP-NH2), the affinity decrease entry in assay [3] and in assay [4] was “over 5 fold” throughout. In the case of “GLP-1: GLP-1, ligand of glucagon-like peptide 1 receptor”, the “affinity, double mutation of two N-glycosylation sites” value in assay [5] is recorded as “significantly reduced GLP-1 affinity”. Also, the “signaling potency, double mutation of two N-glycosylation sites” value in assay [6] was “significantly reduced GLP-1 affinity and signaling potency”. “IL-7: IL-7, ligand of IL-7 receptor α unit”: in assay [7], the “association rate with N-glycosylated receptor” value is reported as “accelerated association rate” and the “effect of N-glycosylation on binding affinity” value is reported as “significantly increased IL-7 binding affinity”. As for PACAP-27, the “affinity decrease by tunicamycin” value in assay [8] is reported as 30 fold. In the case of PTH: PTH, ligand of PTH type 1 receptor, in assay [9] (N161D mutation of PTH1R), the “binding affinity, N161D mutation” value is given as “did not change the binding affinity for PTH”. The “binding affinity after tunicamycin” value in [9] (human PTH1R expressed in mammalian cells, tunicamycin treatment) is “no changes in PTH binding affinity”. Regarding calcitonin, the “binding affinity enhancement by CTR N-glycosylation” value with CTR ECD is listed as ~ 10 fold. For salmon calcitonin, in the assay on CTR, the “affinity vs human calcitonin” value is reported as “higher affinity than human calcitonin”.
